# Active and inactive are the calls of the source. The calls are words filed in the database; no cut-off is given here.
# What was measured:
# [1] = tested on: MDA-MB-231; experiment: Cytotoxicity against human MDA-MB-231 cells assessed as reduction in cell viability by cell titer 96 aqueous one solution based assay; type: functional
# In short: (§1)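 MDA-MB-231 and MCF-7 breast cancer cells were treated with increasing concentrations of compound. Viability was read by MTS assay, and IC50 values were derived from the concentration–response data.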
# [2] = tested on: MCF7; experiment: Cytotoxicity against human MCF7 cells assessed as reduction in cell viability by cell titer 96 aqueous one solution based assay; type: functional; in short: as §1
# [3] = tested on: MDA-MB-231; experiment: Cytotoxicity against human MDA-MB-231 cells assessed as reduction in cell viability up to 10 uM after 24 to 72 hrs by cell titer 96 aqueous one solution based assay; type: functional
# In short: (§2)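 Triple-negative breast cancer cells were incubated with compound for 24, 48 or 72 h. Viability was then measured by MTS assay across a concentration series.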
# [4] = tested on: MDA-MB-231; experiment: Cytotoxicity against human MDA-MB-231 cells assessed as reduction in cell viability up to 10 uM in serum-free medium by cell titer 96 aqueous one solution based assay; type: functional
# In short: (§3)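 Viability was measured by MTS after treating triple-negative breast cancer cells in serum-free medium, either alone or with BSA added to the serum-free medium, across a concentration series.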
# [5] = tested on: MDA-MB-231; experiment: Cytotoxicity against human MDA-MB-231 cells assessed as reduction in cell viability up to 10 uM in presence of bovine serum albumin by cell titer 96 aqueous one solution based assay; type: functional; in short: as §3
# [6] = tested on: MDA-MB-231; experiment: Induction of apoptosis in human MDA-MB-231 cells assessed as increase in caspase 3/7 activity by Caspase-Glo 3/7 luciferase-based assay; type: functional, cell-based
# In short: (§4)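 Cells were treated with a range of compound concentrations. Apoptosis was read as caspase-3/7 activity using a luciferase-based luminescent assay.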
# [7] = tested on: MDA-MB-231; experiment: Induction of apoptosis in human MDA-MB-231 cells assessed as increase in cleaved PARP level up to 10 uM by Western blot analysis; type: functional, cell-based
# In short: (§5)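 Cells were treated with a range of compound concentrations. Apoptosis was assessed by Western blot detection of cleaved poly-ADP ribose polymerase (PARP).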
# [8] = tested on: MDA-MB-157; experiment: Cytotoxicity against human MDA-MB-157 cells assessed as reduction in cell viability up to 10 uM after 24 to 72 hrs by cell titer 96 aqueous one solution based assay; type: functional; in short: as §2
# [9] = tested on: MDA-MB-157; experiment: Cytotoxicity against human MDA-MB-157 cells assessed as reduction in cell viability up to 10 uM in serum-free medium by cell titer 96 aqueous one solution based assay; type: functional; in short: as §3
# [10] = tested on: MDA-MB-157; experiment: Cytotoxicity against human MDA-MB-157 cells assessed as reduction in cell viability up to 10 uM in presence of bovine serum albumin by cell titer 96 aqueous one solution based assay; type: functional; in short: as §3
# [11] = tested on: MDA-MB-157; experiment: Induction of apoptosis in human MDA-MB-157 cells assessed as increase in caspase 3/7 activity up to 10 uM by Caspase-Glo 3/7 luciferase-based assay; type: functional, cell-based; in short: as §4
# [12] = tested on: MDA-MB-157; experiment: Induction of apoptosis in human MDA-MB-157 cells assessed as increase in cleaved PARP level up to 10 uM by Western blot analysis; type: functional, cell-based; in short: as §5
# [13] = target: T1, AMP-activated protein kinase, AMPK (Homo sapiens) (UniProt P54646+O43741+P54619+Q9UGJ0+Q9Y478+Q13131+Q9UGI9); experiment: Increase in AMPK phosphorylation at T172 in human MDA-MB-231 cells at 20 uM after 12 hrs by RPPA analysis; type: cell-based
# [14] = target: T1, AMP-activated protein kinase, AMPK (Homo sapiens); experiment: Increase in AMPK phosphorylation at T172 in human MCF7 cells at 20 uM after 12 hrs by RPPA analysis; type: cell-based
# [15] = target: T2, Acetyl-CoA carboxylase (Homo sapiens) (UniProt Q13085+O00763); experiment: Increase in ACC phosphorylation at Ser79 in human MDA-MB-231 cells at 20 uM after 12 hrs by RPPA analysis; type: cell-based
# [16] = target: T2, Acetyl-CoA carboxylase (Homo sapiens); experiment: Increase in ACC phosphorylation at Ser79 in human MCF7 cells at 20 uM after 12 hrs by RPPA analysis; type: cell-based
# [17] = tested on: MDA-MB-231; experiment: Inhibition of mTORC1 signaling in human MDA-MB-231 cells assessed as reduction in p70S6K phosphorylation at Thr389 at 20 uM after 12 hrs by RPPA analysis; type: cell-based
# [18] = tested on: MDA-MB-231; experiment: Inhibition of mTORC1 signaling in human MDA-MB-231 cells assessed as reduction in S6 phosphorylation at Ser235 at 20 uM after 12 hrs by RPPA analysis; type: cell-based
# [19] = tested on: MDA-MB-231; experiment: Inhibition of mTORC1 signaling in human MDA-MB-231 cells assessed as reduction in S6 phosphorylation at Ser236 at 20 uM after 12 hrs by RPPA analysis; type: cell-based
# [20] = tested on: MDA-MB-231; experiment: Inhibition of mTORC1 signaling in human MDA-MB-231 cells assessed as reduction in S6 phosphorylation at Ser240 at 20 uM after 12 hrs by RPPA analysis; type: cell-based
# [21] = tested on: MDA-MB-231; experiment: Inhibition of mTORC1 signaling in human MDA-MB-231 cells assessed as reduction in S6 phosphorylation at Ser244 at 20 uM after 12 hrs by RPPA analysis; type: cell-based
# [22] = tested on: MDA-MB-231; experiment: Effect on total p70S6K level in human MDA-MB-231 cells at 20 uM after 12 hrs by RPPA analysis; type: cell-based; conditions: mda-mb-231, 12 h
# [23] = tested on: MDA-MB-231; experiment: Effect on total S6 level in human MDA-MB-231 cells at 20 uM after 12 hrs by RPPA analysis; type: cell-based; conditions: mda-mb-231, 12 h
# [24] = tested on: MDA-MB-231; experiment: Inhibition of mTORC1 signaling in human MDA-MB-231 cells assessed as reduction in […] at 10 uM by Western blot analysis; type: cell-based
# [25] = tested on: MDA-MB-157; experiment: Inhibition of mTORC1 signaling in human MDA-MB-157 cells assessed as reduction in […] at 10 uM by Western blot analysis; type: cell-based
# [26] = tested on: MDA-MB-231; experiment: Inhibition of PI3K/AKT in human MDA-MB-231 cells assessed as reduction in mTOR phosphorylation at Ser2448 at 20 uM after 12 hrs by RPPA analysis; type: cell-based
# [27] = tested on: MCF7; experiment: Inhibition of PI3K/AKT in human MCF7 cells assessed as reduction in mTOR phosphorylation at Ser2448 at 20 uM after 12 hrs by RPPA analysis; type: cell-based
# [28] = tested on: MDA-MB-231; experiment: Inhibition of PI3K/AKT in human MDA-MB-231 cells assessed as reduction in mTOR phosphorylation at Ser2448 up to 10 uM by Western blot analysis; type: cell-based
# [29] = tested on: MDA-MB-157; experiment: Inhibition of PI3K/AKT in human MDA-MB-157 cells assessed as reduction in mTOR phosphorylation at Ser2448 up to 10 uM by Western blot analysis; type: cell-based
# [30] = tested on: MDA-MB-231; experiment: Cytotoxicity against human MDA-MB-231 cells assessed as reduction in cell viability after 24 to 72 hrs by cell titer 96 aqueous one solution based assay; type: functional; in short: as §2
# [31] = tested on: MDA-MB-231; experiment: Inhibition of mTORC1 signaling in human MDA-MB-231 cells assessed as alanine accumulation after 7 to 24 hrs by 1H-MRS analysis; type: cell-based
# In short: (§6)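 MDA-MB-231 cells were treated for 7 or 24 h, and intracellular metabolites were profiled by 1H-MRS. Treated and untreated groups were compared by principal component analysis.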
# [32] = tested on: MDA-MB-231; experiment: Inhibition of mTORC1 signaling in human MDA-MB-231 cells assessed as aspartate accumulation after 7 to 24 hrs by 1H-MRS analysis; type: cell-based; in short: as §6
# [33] = tested on: MDA-MB-231; experiment: Inhibition of mTORC1 signaling in human MDA-MB-231 cells assessed as glutamine accumulation after 7 to 24 hrs by 1H-MRS analysis; type: cell-based; in short: as §6
# [34] = tested on: MDA-MB-231; experiment: Inhibition of mTORC1 signaling in human MDA-MB-231 cells assessed as proline accumulation after 7 to 24 hrs by 1H-MRS analysis; type: cell-based; in short: as §6
# [35] = tested on: MDA-MB-231; experiment: Inhibition of mTORC1 signaling in human MDA-MB-231 cells assessed as glycine accumulation after 7 to 24 hrs by 1H-MRS analysis; type: cell-based; in short: as §6
# [36] = tested on: MDA-MB-231; experiment: Inhibition of mTORC1 signaling in human MDA-MB-231 cells assessed as phenylalanine accumulation after 7 to 24 hrs by 1H-MRS analysis; type: cell-based; in short: as §6
# [37] = tested on: MDA-MB-231; experiment: Inhibition of mTORC1 signaling in human MDA-MB-231 cells assessed as tyrosine accumulation after 7 to 24 hrs by 1H-MRS analysis; type: cell-based; in short: as §6
# [38] = tested on: MDA-MB-231; experiment: Inhibition of mTORC1 signaling in human MDA-MB-231 cells assessed as intracellular UDP-glucose accumulation after 7 to 24 hrs by 1H-MRS analysis; type: cell-based; in short: as §6
# [39] = tested on: MDA-MB-231; experiment: Inhibition of mTORC1 signaling in human MDA-MB-231 cells assessed as intracellular UDP N-acetylglucosamine accumulation after 7 to 24 hrs by 1H-MRS analysis; type: cell-based; in short: as §6
smiles,measurement,setting,value
NCCc1c[nH]c2ccc(OCCCCCCCCCBr)cc12,IC50,[1],10 µM
same,IC50,[2],17 µM
CCCCCCCCCOc1ccc2[nH]cc(CCN)c2c1,IC50,[1],4.7 µM
same,IC50,[2],8.8 µM
CCCCCCCCCOc1cccc2[nH]cc(CCN)c12.Cl,IC50,[1],4.2 µM
same,IC50,[2],4.9 µM
same,Activity,[3],Active
same,Activity,[4],Active
same,Activity,[5],inactive
same,Activity,[6],Dose-dependent effect
same,Activity,[7],Active
same,Activity,[8],Active
same,Activity,[9],Active
same,Activity,[10],Active
same,Activity,[11],Active
same,Activity,[12],Active
same,Activity,[13],Active
same,Activity,[14],Active
same,Activity,[15],Active
same,Activity,[16],Active
same,inhibition,[17],Active
same,inhibition,[18],Active
same,inhibition,[19],Active
same,inhibition,[20],Active
same,inhibition,[21],Active
same,Activity,[22],Non-Toxic
same,Activity,[23],Non-Toxic
same,inhibition,[24],Active
same,inhibition,[25],Active
same,inhibition,[26],inactive
same,inhibition,[27],inactive
same,inhibition,[28],inactive
same,inhibition,[29],inactive
NCCc1c[nH]c2ccc(OCc3cccc(COc4ccc5[nH]cc(CCN)c5c4)c3)cc12,IC50,[1],18 µM
same,IC50,[2],22 µM
CCCCCCCCCCOc1ccc2[nH]cc(CCN)c2c1,IC50,[1],4.4 µM
same,IC50,[2],9 µM
CCCCCCCCCCCOc1ccc2[nH]cc(CCN)c2c1,IC50,[1],4.4 µM
same,IC50,[2],6.1 µM
CCCCCCCCCCCCOc1cccc2c(CCN)c[nH]c12,IC50,[1],4.6 µM
same,IC50,[2],8.6 µM
CCCCCCCCCCCCCCOc1ccc2[nH]cc(CCN)c2c1,IC50,[1],4.8 µM
same,IC50,[2],8.4 µM
N#CCCCCCCOc1ccc2[nH]cc(CCN)c2c1,IC50,[1],> 50 µM
same,IC50,[2],> 50 µM
CCCCCCCCCOc1cccc2c(CCN)c[nH]c12,IC50,[1],8 µM
same,IC50,[2],15 µM
CCCCC(CC)COc1ccc2[nH]cc(CCN)c2c1 (stereo not drawn),IC50,[1],8.2 µM
same,IC50,[2],15 µM
CCCCOc1ccc2[nH]cc(CCN)c2c1,IC50,[1],48 µM
same,IC50,[2],45 µM
CCCCCCCCCCCCOc1cccc2[nH]cc(CCN)c12,IC50,[1],4.1 µM
same,IC50,[2],5 µM
CCCCCCCCCCCCOc1ccc2[nH]cc(CCN)c2c1.Cl,IC50,[1],4.6 µM
same,IC50,[2],5.1 µM
same,Activity,[30],Active
same,Activity,[4],inactive
same,Activity,[6],Dose-dependent effect
same,Activity,[7],Active
same,Activity,[8],Active
same,Activity,[9],Active
same,Activity,[10],Active
same,Activity,[11],Active
same,Activity,[12],Active
same,Activity,[13],Active
same,Activity,[14],Active
same,Activity,[15],Active
same,Activity,[16],Active
same,inhibition,[17],Active
same,inhibition,[18],Active
same,inhibition,[19],Active
same,inhibition,[20],Active
same,inhibition,[21],Active
same,Activity,[22],Non-Toxic
same,Activity,[23],Non-Toxic
same,inhibition,[24],Active
same,inhibition,[25],Active
same,inhibition,[26],inactive
same,inhibition,[27],inactive
same,inhibition,[28],inactive
same,inhibition,[29],inactive
same,inhibition,[31],Active
same,inhibition,[32],Active
same,inhibition,[33],Active
same,inhibition,[34],Active
same,inhibition,[35],Active
same,inhibition,[36],Active
same,inhibition,[37],Active
same,inhibition,[38],Active
same,inhibition,[39],Active
CCCCCCCCCCCCCCCCOc1ccc2[nH]cc(CCN)c2c1,IC50,[1],7.5 µM
same,IC50,[2],13 µM
CCCCCCCCOc1ccc2[nH]cc(CCN)c2c1,IC50,[1],7.3 µM
same,IC50,[2],13 µM
NCCc1c[nH]c2ccccc12 [TRYPTAMINE],IC50,[1],> 50 µM
same,IC50,[2],> 50 µM
NCCc1c[nH]c2ccc(OCc3ccc(COc4ccc5[nH]cc(CCN)c5c4)cc3)cc12,IC50,[1],20 µM
same,IC50,[2],24 µM
